Data reported in ChEMBL document CHEMBL1144676, “Synthesis and structure-activity relationships of a series of benzazepine derivatives as 5-HT2C receptor agonists” (Bioorg Med Chem, 2008).
pKi: −log10 of the molar value.

Columns and labels:
[1] = biological target: T1, 5-hydroxytryptamine receptor 2A (Homo sapiens, UniProt P28223); experiment: Displacement of [3H]5-HT from human 5HT2A receptor expressed in CHO cells; type: cell-based
In short: (§1)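 Radioligand displacement of [3H]5-HT using membranes from CHO cells (5-HT2C, 5-HT2A) or HEK293-EBNA cells (5-HT2B). Medium: 50 mM Tris-HCl pH 7.4, 4 mM CaCl2, pargyline, 0.1 mg/mL ascorbic acid. Incubated 37 C for 30 min, then vacuum-filtered on PEI-treated GF/B filters and counted by scintillation. Non-specific binding defined with 10 µM 5-HT. Ki obtained by Cheng-Prusoff.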

[2] = biological target: T1, 5-hydroxytryptamine receptor 2A; experiment: Intrinsic activity at human 5HT2A receptor expressed in CHO cells assessed as myo-[3H]inositol turnover relative to 5-hydroxytryptamine; type: functional, cell-based
In short: (§2)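 Receptor-expressing CHO cells cultured 1 day, then labelled 24 h with myo-[3H]inositol (3 µCi/mL). Cells washed, held in PBS 20 min, then PBS-LiCl 20 min, then exposed 20 min to compound in PBS-LiCl. Stopped with PCA; [3H]inositol phosphates isolated on AG1-X8 anion-exchange columns and counted. Emax expressed relative to 10 µM 5-HT (100%), derived by non-linear fitting.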

[3] = biological target: T2, 5-hydroxytryptamine receptor 2C (Homo sapiens, UniProt P28335); experiment: Displacement of [3H]5-HT from human 5HT2C receptor expressed in CHO cells; type: cell-based; in short: as §1
T2 sequence (P28335 whole entry): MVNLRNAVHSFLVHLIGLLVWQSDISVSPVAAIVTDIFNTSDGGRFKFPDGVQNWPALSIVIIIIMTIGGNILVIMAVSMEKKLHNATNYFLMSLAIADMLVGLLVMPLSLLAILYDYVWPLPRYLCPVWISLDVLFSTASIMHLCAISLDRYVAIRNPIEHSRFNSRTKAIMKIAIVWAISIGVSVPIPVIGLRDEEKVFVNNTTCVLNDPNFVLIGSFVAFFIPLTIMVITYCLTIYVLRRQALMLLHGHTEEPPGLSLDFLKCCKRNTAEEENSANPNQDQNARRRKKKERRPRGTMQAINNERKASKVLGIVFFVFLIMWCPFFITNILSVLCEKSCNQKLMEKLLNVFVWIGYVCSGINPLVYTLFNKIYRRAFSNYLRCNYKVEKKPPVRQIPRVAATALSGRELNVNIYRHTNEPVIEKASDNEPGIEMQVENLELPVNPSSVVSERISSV

[4] = biological target: T3, 5-hydroxytryptamine receptor 2C (Homo sapiens) (UniProt P28335); experiment: Intrinsic activity at human 5HT2C receptor expressed in CHO cells assessed as myo-[3H]inositol turnover relative to 5-hydroxytryptamine; type: functional, cell-based; in short: as §2
T3 sequence (whole entry): T2 sequence (P28335 whole entry)

[5] = biological target: Serotonin 2 receptors; 5-HT2a & 5-HT2c (Homo sapiens) (UniProt P28223+P28335); experiment: Selectivity for human 5HT2C receptor over human 5HT2A receptor
Homo sapiens = species on record: Homo sapiens; experiment: Selectivity for human 5HT2C receptor over human 5HT2B receptor
[6] = biological target: 5-hydroxytryptamine receptor 2B (Homo sapiens, UniProt P41595); experiment: Displacement of [3H]5-HT from human 5HT2B receptor expressed in HEK293-EBNA cells; type: cell-based; in short: as §1
Rattus norvegicus [7] = experiment: Effect on penile erection in po dosed rat; type: functional; details: read-out: MED
In short: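 Rats given compound orally and placed singly in clear cages; penile erections counted over 30 min post-dose, with testing between 13:00 and 19:00. Erection scored as pelvic thrusts, rising onto hind limbs, engorged penis and licking. MED taken as the lowest dose differing from vehicle at p < 0.05.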

Rattus norvegicus [8] = experiment: Cardiovascular effect in po dosed rat assessed as increase in mean arterial blood pressure; type: functional, organism-based; details: Artery
In short: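 Carotid artery catheterised under pentobarbital (60 mg/kg ip). After at least 2 days of recovery, conscious rats stabilised ≥30 min in cages and then dosed orally at 3–30 mg/kg. Mean arterial blood pressure recorded via the catheter. A 5-HT2A antagonist, MDL100907, was also used.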

T1 sequence (P28223 whole entry): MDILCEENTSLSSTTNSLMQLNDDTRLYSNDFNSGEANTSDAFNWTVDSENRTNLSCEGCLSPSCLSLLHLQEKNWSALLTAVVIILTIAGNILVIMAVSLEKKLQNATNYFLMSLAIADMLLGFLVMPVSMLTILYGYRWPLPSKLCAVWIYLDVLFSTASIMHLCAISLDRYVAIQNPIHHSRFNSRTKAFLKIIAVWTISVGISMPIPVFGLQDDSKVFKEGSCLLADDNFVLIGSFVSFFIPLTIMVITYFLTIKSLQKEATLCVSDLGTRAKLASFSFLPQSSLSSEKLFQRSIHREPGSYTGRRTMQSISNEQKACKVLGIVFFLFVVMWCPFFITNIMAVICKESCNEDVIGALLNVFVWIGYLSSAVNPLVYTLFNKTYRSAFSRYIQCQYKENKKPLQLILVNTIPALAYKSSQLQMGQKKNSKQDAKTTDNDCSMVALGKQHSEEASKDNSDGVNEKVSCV
Chain of Serotonin 2 receptors; 5-HT2a & 5-HT2c (Homo sapiens) (P28223 whole entry, looked up, one chain of several): as the sequence (P28223 whole entry) above
Chain of 5-hydroxytryptamine receptor 2B (P41595 whole entry): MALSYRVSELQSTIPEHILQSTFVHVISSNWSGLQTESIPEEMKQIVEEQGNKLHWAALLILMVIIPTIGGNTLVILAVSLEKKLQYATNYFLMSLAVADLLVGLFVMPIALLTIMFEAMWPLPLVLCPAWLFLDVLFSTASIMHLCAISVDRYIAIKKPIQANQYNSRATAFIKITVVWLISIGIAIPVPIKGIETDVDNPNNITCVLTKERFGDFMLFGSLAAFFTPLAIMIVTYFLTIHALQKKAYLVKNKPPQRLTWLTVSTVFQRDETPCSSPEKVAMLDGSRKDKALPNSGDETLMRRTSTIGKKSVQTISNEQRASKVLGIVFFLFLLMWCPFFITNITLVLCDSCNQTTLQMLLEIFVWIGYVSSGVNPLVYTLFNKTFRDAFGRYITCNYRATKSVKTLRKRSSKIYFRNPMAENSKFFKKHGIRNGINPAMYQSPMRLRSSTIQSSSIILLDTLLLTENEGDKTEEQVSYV

## c1cc2c3c(ccc2o1)CCNCC3
[1]
  pKi: 7.34
[2]
  Emax: 47%
[3]
  pKi: 7.70
[4]
  Emax: 82%
[5]
  Ratio Ki: 2
Homo sapiens
  Ratio Ki: 5
[6]
  pKi: 7.05

## CN1CCc2ccc([N+](=O)[O-])c(Cl)c2CC1
[1]
  pKi: 6.40
[2]
  Emax: 7%
[3]
  pKi: 7.18
[4]
  Emax: 85%
[5]
  Ratio Ki: 6
Homo sapiens
  Ratio Ki: 5
[6]
  pKi: 6.00

## COc1ccc2c(c1Cl)CCNCC2
[1]
  pKi: 7.21
[2]
  Emax: 56%
[3]
  pKi: 7.70
[4]
  Emax: 88%
[5]
  Ratio Ki: 3
Homo sapiens
  Ratio Ki: 4
[6]
  pKi: 7.08

## CCc1cc2c(ccc3cnn(C[C@H](C)N)c32)o1
Rattus norvegicus [7]
  minimal effective dose: 0.3 mg/kg
[5]
  Ratio Ki: 15
Homo sapiens
  Ratio Ki: 2.8
Rattus norvegicus [8]
  Activity: Dose-dependent effect
[6]
  pKi: 8.60

## Clc1ccc2c(c1Cl)CCNCC2
Rattus norvegicus [7]
  minimal effective dose: 0.3 mg/kg
[1]
  pKi: 7.03
[2]
  Emax: 27%
[3]
  pKi: 8.06
[4]
  Emax: 87%
[5]
  Ratio Ki: 11
Homo sapiens
  Ratio Ki: 11
[6]
  pKi: 7.00

## c1cc2ccc3c(c2o1)CCNCC3
[1]
  pKi: 7.00
[2]
  Emax: 40%
[3]
  pKi: 7.64
[4]
  Emax: 57%
[5]
  Ratio Ki: 4
Homo sapiens
  Ratio Ki: 1
[6]
  pKi: 7.47

## N#Cc1ccc2c(c1Cl)CCNCC2
[1]
  pKi: 7.52
[2]
  Emax: 23%
[3]
  pKi: 8.29
[4]
  Emax: 81%
[5]
  Ratio Ki: 6
Homo sapiens
  Ratio Ki: 13
[6]
  pKi: 7.19

## Fc1ccc2c(c1Cl)CCNCC2
[1]
  pKi: 6.89
[2]
  Emax: 26%
[3]
  pKi: 7.37
[4]
  Emax: 80%
[5]
  Ratio Ki: 3
Homo sapiens
  Ratio Ki: 10
[6]
  pKi: 6.39

## Clc1c(Br)ccc2c1CCNCC2
[1]
  pKi: 8.00
[2]
  Emax: 32%
[3]
  pKi: 8.62
[4]
  Emax: 71%
[5]
  Ratio Ki: 4
Homo sapiens
  Ratio Ki: 10
[6]
  pKi: 7.60

## CNc1ccc2c(c1Cl)CCNCC2
[1]
  pKi: 7.05
[2]
  Emax: 90%
[3]
  pKi: 7.34
[4]
  Emax: 81%
[5]
  Ratio Ki: 2
Homo sapiens
  Ratio Ki: 5
[6]
  pKi: 6.68

## O=[N+]([O-])c1ccc2c(c1Cl)CCNCC2
[1]
  pKi: 7.29
[2]
  Emax: 38%
[3]
  pKi: 7.85
[4]
  Emax: 86%
[5]
  Ratio Ki: 4
Homo sapiens
  Ratio Ki: 21
[6]
  pKi: 6.52
